Measured values as given in ChEMBL document CHEMBL1143775, “Convenient one pot synthesis of some novel derivatives of thiazolo[2,3-b]dihydropyrimidinone possessing 4-methylthiophenyl moiety and evaluation of their antibacterial and antifungal activities” (2007).
Values after ≈ are worked out from the molar mass of the structure shown.

Columns and labels:
Assay type in all cases: functional
Escherichia coli [1] = assay: Antibacterial activity against Escherichia coli ATCC 25922
Method in brief: (§1)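 Compound-loaded discs were placed on nutrient agar inoculated separately with fresh bacterial strains. Plates were incubated at 37 °C for 24 h with separate solvent and growth controls. Zone of inhibition and MIC were measured. Ciprofloxacin was the reference drug.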

Klebsiella pneumoniae [2] = assay: Antibacterial activity against Klebsiella pneumoniae; method in brief: as §1
Pseudomonas aeruginosa [3] = assay: Antibacterial activity against Pseudomonas aeruginosa ATCC 27853; method in brief: as §1
Candida albicans [4] = assay: Antifungal activity against Candida albicans NCIM 3100 at 10 ug/ml; conditions: read-out: IZ
Method in brief: (§2)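 Serial dilution method on Sabouraud agar (peptone, D-glucose, agar; pH 5.7) seeded with a saline spore suspension made from a loopful of each strain. Plates were dried for 1 h at incubator temperature. Test solutions in DMSO went into punched wells, with a DMSO control. Incubation was at 37 °C for 3–4 days. Zone of inhibition and MIC were read against ciclopiroxolamine as standard.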

Staphylococcus aureus [5] = assay: Antibacterial activity against Staphylococcus aureus ATCC 25923 at 10 ug/ml by disk diffusion method; conditions: read-out: IZ; method in brief: as §1
Klebsiella pneumoniae [6] = assay: Antibacterial activity against Klebsiella pneumoniae at 10 ug/ml; conditions: read-out: IZ; method in brief: as §1
Pseudomonas aeruginosa [7] = assay: Antibacterial activity against Pseudomonas aeruginosa ATCC 27853 at 10 ug/ml; conditions: read-out: IZ; method in brief: as §1
Aspergillus fumigatus [8] = assay: Antifungal activity against Aspergillus fumigatus NCIM 902 by dilution method; method in brief: as §2
Talaromyces marneffei [9] = assay: Antifungal activity against Penicillium marneffei by dilution method; method in brief: as §2
Talaromyces marneffei [10] = assay: Antifungal activity against Penicillium marneffei at 10 ug/ml; conditions: read-out: IZ; method in brief: as §2
Staphylococcus aureus [11] = assay: Antibacterial activity against Staphylococcus aureus ATCC 25923; method in brief: as §1
Aspergillus fumigatus [12] = assay: Antifungal activity against Aspergillus fumigatus NCIM 902 at 10 ug/ml; conditions: read-out: IZ; method in brief: as §2
Escherichia coli [13] = assay: Antibacterial activity against Escherichia coli ATCC 25922 at 10 ug/ml; conditions: read-out: IZ; method in brief: as §1
Candida albicans [14] = assay: Antifungal activity against Candida albicans NCIM 3100 by dilution method; method in brief: as §2
Aspergillus flavus [15] = assay: Antifungal activity against Aspergillus flavus NCIM 524 at 10 ug/ml; conditions: read-out: IZ; method in brief: as §2
Aspergillus flavus [16] = assay: Antifungal activity against Aspergillus flavus NCIM 524 by dilution method; method in brief: as §2

Compound | MIC (Escherichia coli [1]) [µg/mL] | MIC (Klebsiella pneumoniae [2]) [µg/mL] | MIC (Pseudomonas aeruginosa [3]) [µg/mL] | zone of inhibition at 10 µg/mL (Candida albicans [4]) [mm] | zone of inhibition at 10 µg/mL (Staphylococcus aureus [5]) [mm] | zone of inhibition at 10 µg/mL (Klebsiella pneumoniae [6]) [mm] | zone of inhibition at 10 µg/mL (Pseudomonas aeruginosa [7]) [mm] | MIC (Aspergillus fumigatus [8]) [µg/mL] | MIC (Talaromyces marneffei [9]) [µg/mL] | zone of inhibition at 10 µg/mL (Talaromyces marneffei [10]) [mm] | MIC (Staphylococcus aureus [11]) [µg/mL] | zone of inhibition at 10 µg/mL (Aspergillus fumigatus [12]) [mm] | zone of inhibition at 10 µg/mL (Escherichia coli [13]) [mm] | MIC (Candida albicans [14]) [µg/mL] | zone of inhibition at 10 µg/mL (Aspergillus flavus [15]) [mm] | MIC (Aspergillus flavus [16]) [µg/mL]
CCOC(=O)C1=C(C)N=c2s/c(=C\c3ccc(SC)cc3)c(=O)n2C1c1ccc(SC)cc1 (centres undefined) | 25 (≈ 50.3 µM) | 12.5 (≈ 25.2 µM) | 12.5 (≈ 25.2 µM) | 10 | 10 | 12 | 13 | 12.5 (≈ 25.2 µM) | 12.5 (≈ 25.2 µM) | 12 | 25 (≈ 50.3 µM) | 12 | 12 | 12.5 (≈ 25.2 µM) | 10 | 25 (≈ 50.3 µM)
CCOC(=O)C1=C(C)N=c2s/c(=C\c3ccc(F)cc3)c(=O)n2C1c1ccc(SC)cc1 (centres undefined) | 12.5 (≈ 26.7 µM) | 6 (≈ 12.8 µM) | 12.5 (≈ 26.7 µM) | 19 | 18 | 20 | 10 | 6 (≈ 12.8 µM) | 6 (≈ 12.8 µM) | 20 | 12.5 (≈ 26.7 µM) | 20 | 17 | 6 (≈ 12.8 µM) | 18 | 12.5 (≈ 26.7 µM)
O=C(O)c1cn(C2CC2)c2cc(N3CCNCC3)c(F)cc2c1=O [CIPROFLOXACIN] | 12.5 (≈ 37.7 µM) | 6 (≈ 18.1 µM) | 6 (≈ 18.1 µM) | – | 19 | 20 | 25 | – | – | – | 12.5 (≈ 37.7 µM) | – | 18 | – | – | –
CCOC(=O)C1=C(C)N=c2s/c(=C\c3ccc(-c4ccc(Br)cc4)o3)c(=O)n2C1c1ccc(SC)cc1 (centres undefined) | 12.5 (≈ 21 µM) | 6 (≈ 10.1 µM) | 6 (≈ 10.1 µM) | 19 | 18 | 20 | 23 | 12.5 (≈ 21 µM) | 6 (≈ 10.1 µM) | 20 | 12.5 (≈ 21 µM) | 12 | 18 | 6 (≈ 10.1 µM) | 18 | 12.5 (≈ 21 µM)
CCOC(=O)C1=C(C)N=c2s/c(=C\c3ccc(-c4ccc([N+](=O)[O-])cc4)o3)c(=O)n2C1c1ccc(SC)cc1 (centres undefined) | 25 (≈ 44.5 µM) | 12.5 (≈ 22.3 µM) | 12.5 (≈ 22.3 µM) | 12 | 10 | 11 | 13 | 12.5 (≈ 22.3 µM) | 12.5 (≈ 22.3 µM) | 11 | 25 (≈ 44.5 µM) | 17 | 12 | 12.5 (≈ 22.3 µM) | 12 | 25 (≈ 44.5 µM)
CCOC(=O)C1=C(C)N=c2s/c(=C\c3ccc(-c4ccc(Cl)cc4)o3)c(=O)n2C1c1ccc(SC)cc1 (centres undefined) | 25 (≈ 45.4 µM) | 12.5 (≈ 22.7 µM) | 12.5 (≈ 22.7 µM) | 19 | 12 | 12 | 10 | 12.5 (≈ 22.7 µM) | 12.5 (≈ 22.7 µM) | 11 | 25 (≈ 45.4 µM) | 10 | 10 | 6 (≈ 10.9 µM) | 17 | 12.5 (≈ 22.7 µM)
CCOC(=O)C1=C(C)N=c2s/c(=C\c3ccc(F)c(Oc4ccccc4)c3)c(=O)n2C1c1ccc(SC)cc1 (centres undefined) | 25 (≈ 44.6 µM) | 12.5 (≈ 22.3 µM) | 12.5 (≈ 22.3 µM) | 20 | 19 | 12 | 12 | 12.5 (≈ 22.3 µM) | 6 (≈ 10.7 µM) | 19 | 12.5 (≈ 22.3 µM) | 12 | 10 | 6 (≈ 10.7 µM) | 18 | 12.5 (≈ 22.3 µM)
